# From PubChem BioAssay AID588704 (Broad Institute, 2011)
# Activity calls are given as the source filed them.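 Rule for the calls: active = strong luminescence drop, meaning toxicity to breast epithelial cells with E-cadherin silenced, a stem-like cancer model; inactive = the rest.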
# System: not listed separately
# Assay: cytotoxicity toward E-cadherin-knockdown HMLE CSC-like cells – cell-based, CellTiter-Glo luminescence, dry powder, dose response (AID 588704)
# Conditions: HMLE_shECad viability, CellTiter-Glo luminescence, 72 h
# How it was run: (§1)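 Doses: 0.010–32 µM final / System: EMT-induced HMLE_shECad cancer stem cell-like cells / Input: 1000 cells per well at seeding / Measured by: luminescent ATP assay (CellTiter-Glo) / Buffer or medium: serum-free screening medium for plating / Control set: DMSO-only wells / Repeats: duplicate / Timing: 72 h compound exposure, dosing at 24 h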
row,Compound,outcome
1,O=C(COc1ccc(Cl)cc1Cl)N/N=C/c1cnc[nH]1,inactive

# System: HMLE_shECad viability, CellTiter-Glo luminescence, 72 h
# Assay: as above
# Conditions: not given
# How it was run: as §1
row,Compound,AC50
1,O=C(COc1ccc(Cl)cc1Cl)N/N=C/c1ccc[nH]1,3390 nM
2,O=C(COc1c(Cl)cc(Cl)cc1Cl)N/N=C/c1ccc[nH]1,470 nM
3,CC(C)(C)c1ccc2c(c1)OC(C(=O)N/N=C/c1ccc[nH]1)CO2 (configuration not stated),3480 nM
4,Cc1cc(Cl)ccc1OCC(=O)N/N=C/c1ccc[nH]1,4580 nM
5,O=C(COc1cc(Cl)ccc1Cl)N/N=C/c1ccc[nH]1,930 nM
6,O=C(N/N=C/c1ccc[nH]1)c1cc2ccccc2o1,2460 nM
